Source: ChEMBL document CHEMBL1137663, “Evaluation of tigecycline penetration into colon wall tissue and epithelial lining fluid using a population pharmacokinetic model and Monte Carlo simulation” (Antimicrob Agents Chemother, 2007)

Tests used:
[1] = Volume of distribution in human serum; format: ADME, organism-based
In short: (§1)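 Serum, ELF and colon wall concentrations were fitted simultaneously in BigNPAG. One specific-volume term estimated all tissue compartment volumes. Individual Bayesian estimates were obtained with the population-of-one utility.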

[2] = Clearance in human serum; format: ADME, organism-based; in short: as §1
[3] = Volume of distribution in human colon wall tissue; format: ADME, organism-based; in short: as §1
[4] = Volume of distribution in human lung; format: ADME, organism-based; in short: as §1
[5] = AUC (0 to 24 hrs) in human serum at 5th AUC percentile curve; format: ADME, cell-free; parameters: time < 24 hr
In short: (§2)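 Serum came from five studies. Study 1: serial samples over 24 h after the last of seven i.v. doses. Study 2: samples after a single 100-mg infusion. Studies 3-5: patients on 100 mg then 50 mg q12h for 5-14 days, sampled predose, at end of infusion, and at 3 and 6 h. Assay was LC-MS/MS. Population modeling plus Monte Carlo simulation gave steady-state AUC0-24 percentiles.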

[6] = AUC (0 to 24 hrs) in human serum at 25th AUC percentile curve; format: ADME, cell-free; parameters: time < 24 hr; in short: as §2
[7] = AUC (0 to 24 hrs) in human serum at 50th AUC percentile curve; format: ADME, cell-free; parameters: time < 24 hr; in short: as §2
[8] = AUC (0 to 24 hrs) in human serum at 75th AUC percentile curve; format: ADME, cell-free; parameters: time < 24 hr; in short: as §2
[9] = AUC (0 to 24 hrs) in human serum at 95th AUC percentile curve; format: ADME, cell-free; parameters: time < 24 hr; in short: as §2
[10] = AUC (0 to 24 hrs) in human colon wall tissue at 5th AUC percentile curve; format: ADME, tissue-based; parameters: time < 24 hr
In short: (§3)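 Study 2: a single 100-mg i.v. dose was infused over about 30 min. Colon wall was collected about 4, 8, 12 or 24 h after the infusion started. Tissue (0.20-g aliquot) was homogenized with deuterated internal standard in acetonitrile, then assayed by LC-MS/MS. Data were comodeled with serum from all five studies in BigNPAG. Monte Carlo simulation gave steady-state AUC0-24 percentiles.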

[11] = AUC (0 to 24 hrs) in human colon wall tissue at 25th AUC percentile curve; format: ADME, tissue-based; parameters: time < 24 hr; in short: as §3
[12] = AUC (0 to 24 hrs) in human colon wall tissue at 50th AUC percentile curve; format: ADME, tissue-based; parameters: time < 24 hr; in short: as §3
[13] = AUC (0 to 24 hrs) in human colon wall tissue at 75th AUC percentile curve; format: ADME, tissue-based; parameters: time < 24 hr; in short: as §3
[14] = AUC (0 to 24 hrs) in human colon wall tissue at 95th AUC percentile curve; format: ADME, tissue-based; parameters: time < 24 hr; in short: as §3
[15] = Penetration ratio, ratio of AUC (0 to 24 hrs) for human colon wall tissue to AUC (0 to 24 hrs) for human serum at 5th AUC percentile curve; format: ADME
In short: (§4)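 Penetration was expressed as steady-state tissue (colon wall or ELF) AUC0-24 divided by serum AUC0-24. AUCs came from the population model, by direct simulation with the mean parameter vector and by Monte Carlo simulation using the parameter distribution.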

[16] = Penetration ratio, ratio of AUC (0 to 24 hrs) for human epithelial lining fluid to AUC (0 to 24 hrs) for human serum at 25th AUC percentile curve; format: ADME, tissue-based; in short: as §4
[17] = Penetration ratio, ratio of AUC (0 to 24 hrs) for human epithelial lining fluid to AUC (0 to 24 hrs) for human serum at 50th AUC percentile curve; format: ADME, tissue-based; in short: as §4
[18] = Penetration ratio, ratio of AUC (0 to 24 hrs) for human epithelial lining fluid to AUC (0 to 24 hrs) for human serum at 75th AUC percentile curve; format: ADME, tissue-based; in short: as §4
[19] = Penetration ratio, ratio of AUC (0 to 24 hrs) for human epithelial lining fluid to AUC (0 to 24 hrs) for human serum at 95th AUC percentile curve; format: ADME, tissue-based; in short: as §4
[20] = Protein binding in human serum; format: ADME, cell-free; settings: read-out: PB (converted)
[21] = Penetration ratio, ratio of AUC (0 to 24 hrs) for human colon wall tissue to AUC (0 to 24 hrs) for human serum at 25th AUC percentile curve; format: ADME; in short: as §4
[22] = Penetration ratio, ratio of AUC (0 to 24 hrs) for human colon wall tissue to AUC (0 to 24 hrs) for human serum at 50th AUC percentile curve; format: ADME; in short: as §4
[23] = Penetration ratio, ratio of AUC (0 to 24 hrs) for human colon wall tissue to AUC (0 to 24 hrs) for human serum at 75th AUC percentile curve; format: ADME; in short: as §4
[24] = Penetration ratio, ratio of AUC (0 to 24 hrs) for human colon wall tissue to AUC (0 to 24 hrs) for human serum at 95th AUC percentile curve; format: ADME; in short: as §4
[25] = AUC (0 to 24 hrs) in human epithelial lining fluid at 5th AUC percentile curve; format: ADME, tissue-based; parameters: time < 24 hr
In short: (§5)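 Study 1: 100-mg i.v. loading dose, then 50 mg i.v. every 12 h through day 4 (seven 30-min infusions). Drug was measured in BAL fluid by LC-MS/MS. ELF concentration was derived by urea dilution, using BAL and serum urea drawn at bronchoscopy. Values were comodeled with serum data in a population model, and Monte Carlo simulation gave steady-state AUC0-24 percentiles.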

[26] = AUC (0 to 24 hrs) in human epithelial lining fluid at 25th AUC percentile curve; format: ADME, tissue-based; parameters: time < 24 hr; in short: as §5
[27] = AUC (0 to 24 hrs) in human epithelial lining fluid at 50th AUC percentile curve; format: ADME, tissue-based; parameters: time < 24 hr; in short: as §5
[28] = AUC (0 to 24 hrs) in human epithelial lining fluid at 75th AUC percentile curve; format: ADME, tissue-based; parameters: time < 24 hr; in short: as §5
[29] = AUC (0 to 24 hrs) in human epithelial lining fluid at 95th AUC percentile curve; format: ADME, tissue-based; parameters: time < 24 hr; in short: as §5
[30] = Penetration ratio, ratio of AUC (0 to 24 hrs) for human epithelial lining fluid to AUC (0 to 24 hrs) for human serum at 5th AUC percentile curve; format: ADME, tissue-based; in short: as §4

CN(C)c1cc(NC(=O)CNC(C)(C)C)c(O)c2c1C[C@H]1C[C@H]3[C@H](N(C)C)C(O)=C(C(N)=O)C(=O)[C@@]3(O)C(O)=C1C2=O [TIGECYCLINE]
Vd [1]: 30.9 L
clearance [2]: 243 mL/min
Vd [3]: 50.5 L
Vd [4]: 35.2 L
AUC(0-t) at 24 h [5]: 4.84 µg·h/mL
AUC(0-t) at 24 h [6]: 5.09 µg·h/mL
AUC(0-t) at 24 h [7]: 6.16 µg·h/mL
AUC(0-t) at 24 h [8]: 8.72 µg·h/mL
AUC(0-t) at 24 h [9]: 18.5 µg·h/mL
AUC(0-t) at 24 h [10]: 1.65 µg·h/mL
AUC(0-t) at 24 h [11]: 6.44 µg·h/mL
AUC(0-t) at 24 h [12]: 15.6 µg·h/mL
AUC(0-t) at 24 h [13]: 30.4 µg·h/mL
AUC(0-t) at 24 h [14]: 3370 µg·h/mL
Kp [15]: 0.16
Kp [16]: 0.823
Kp [17]: 1.15
Kp [18]: 2.45
Kp [19]: 5.23
fraction unbound [20]: 0.29
Kp [21]: 0.683
Kp [22]: 1.73
Kp [23]: 3.91
Kp [24]: 199
AUC(0-t) at 24 h [25]: 4.3 µg·h/mL
AUC(0-t) at 24 h [26]: 5.19 µg·h/mL
AUC(0-t) at 24 h [27]: 9.03 µg·h/mL
AUC(0-t) at 24 h [28]: 22.3 µg·h/mL
AUC(0-t) at 24 h [29]: 32.4 µg·h/mL
Kp [30]: 0.561
